Source: ChEMBL document CHEMBL1629552, “In vitro and in vivo treatments of echinococcus protoscoleces and metacestodes with artemisinin and artemisinin derivatives” (Antimicrob Agents Chemother, 2008)
Active and inactive are the calls of the source. The rule behind the calls is not given here.

What was measured:
[1] = system: Echinococcus granulosus; experiment: Antimicrobial activity against Echinococcus granulosus protoscoleces assessed as reduction in protoscoleces viability at 10 uM by trypan blue exclusion assay; format: functional
How it was run: (§1)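 E. granulosus protoscoleces were isolated and kept in vitro per earlier work. Compounds from 10 mM DMSO stocks were added at 4, 10 and 40 μM, with nitazoxanide as positive control and DMSO as solvent control. Viability was scored microscopically by trypan blue exclusion over days of culture. The experiment was repeated three times.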

[2] = system: Echinococcus multilocularis; experiment: Antimicrobial activity against Echinococcus multilocularis metacestode assessed as increase in alkaline phosphatase activity at 40 uM
[3] = system: Echinococcus multilocularis; experiment: Antimicrobial activity against Echinococcus multilocularis metacestode assessed as increase in alkaline phosphatase activity at 40 uM within 4 days; format: functional, organism-based
How it was run: (§2)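 In vitro-cultured E. multilocularis metacestode vesicles were treated for 12 days with compounds at 40 μM (10 mM DMSO stocks). Albendazole was the positive control and matching DMSO the negative control. Culture supernatant was sampled daily and stored at −20°C, and parasite alkaline phosphatase (EmAP) activity was assayed at the time points shown.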

[4] = system: Echinococcus granulosus; experiment: Antimicrobial activity against Echinococcus granulosus protoscoleces assessed as reduction in protoscoleces viability at 40 uM by trypan blue exclusion assay; format: functional; how it was run: as §1
[5] = system: Echinococcus multilocularis; experiment: Antimicrobial activity against Echinococcus multilocularis -infected in BALB/c mouse assessed as parasite weight at 200 mg/kg body weight intragastrically administered 8 weeks post-infecion (reference value: 5.71+/-1.79 g); format: functional; conditions: route intragastric
[6] = system: Echinococcus granulosus; experiment: Antimicrobial activity against Echinococcus granulosus protoscoleces assessed as reduction in protoscoleces viability at 40 uM after 6 days by trypan blue exclusion assay; format: functional; how it was run: as §1
[7] = system: Echinococcus granulosus; experiment: Antimicrobial activity against Echinococcus granulosus metacestode assessed as loss of multicellular structure of germinal layer by transmission electron microscopy; format: functional
[8] = system: Echinococcus multilocularis; experiment: Antimicrobial activity against Echinococcus multilocularis metacestode assessed as increase in alkaline phosphatase activity at 40 uM after 8 days; format: functional, organism-based; how it was run: as §2
[9] = system: Echinococcus multilocularis; experiment: Antimicrobial activity against Echinococcus multilocularis metacestode assessed as loss of multicellular structure of germinal layer by transmission electron microscopy; format: functional, organism-based
[10] = species: Mus musculus; experiment: Toxicity against Echinococcus multilocularis -infected in BALB/c mouse assessed as adverse effect; format: organism-based; conditions: in vivo
[11] = system: Echinococcus granulosus; experiment: Antimicrobial activity against Echinococcus granulosus protoscoleces assessed as reduction in protoscoleces viability at 40 uM upto 2 days by trypan blue exclusion assay; format: functional; how it was run: as §1

Q: `CC(=O)Oc1ccccc1C(=O)Nc1ncc([N+](=O)[O-])s1` was tested. Which Activity [1] did it give?
A: Active

Q: `CO[C@H]1O[C@@H]2O[C@@]3(C)CC[C@H]4[C@H](C)CC[C@@H]([C@H]1C)[C@@]24OO3` was tested. Which Activity [2] did it give?
A: inactive

Q: And the Activity [3]?
A: inactive

Q: What about the Activity [4] of the same compound?
A: inactive

Q: What does the source list for `C[C@@H]1CC[C@H]2[C@@H](C)C(=O)O[C@@H]3O[C@@]4(C)CC[C@@H]1[C@]32OO4`?
A: Activity [2]: inactive; Activity [3]: inactive; Activity [4]: inactive

Q: `CCCSc1ccc2[nH]c(NC(=O)OC)nc2c1` [ALBENDAZOLE] was tested. Which Activity [5] did it give?
A: 2.96 g

Q: `C[C@H]1[C@@H](O)O[C@@H]2O[C@@]3(C)CC[C@H]4[C@H](C)CC[C@@H]1[C@@]24OO3` [ARTENIMOL] was tested. Which Activity [1] did it give?
A: inactive

Q: What about the Activity [6] of the same compound?
A: 90%

Q: What about the Activity [7] of the same compound?
A: Active

Q: And the Activity [8]?
A: Active

Q: What about the Activity [2] of the same compound?
A: inactive

Q: What about the Activity [5] of the same compound?
A: 4.11 g

Q: And the Activity [4]?
A: Active

Q: And the Activity [9]?
A: Active

Q: What about the Activity [10] of the same compound?
A: Non-toxic

Q: And the Activity [11]?
A: inactive

Q: Which Activity [1] does the source give for `C[C@H]1[C@H](OC(=O)CCC(=O)O)O[C@@H]2O[C@@]3(C)CC[C@H]4[C@H](C)CC[C@@H]1[C@@]24OO3` [ARTESUNATE] here?
A: inactive

Q: What about the Activity [7] of the same compound?
A: Active

Q: And the Activity [2]?
A: inactive

Q: What about the Activity [3] of the same compound?
A: Active

Q: And the Activity [5]?
A: 4.6 g

Q: And the Activity [4]?
A: Active

Q: And the Activity [9]?
A: Active

Q: And the Activity [10]?
A: Non-toxic
